Series [1] deals with Trypanosoma brucei rhodesiense. The series is described as follows: Antitrypanosomal activity against Trypanosoma brucei rhodesiense STIB900. In kind it is functional, organism-based.
Series [2] is described as follows: Selectivity index, ratio of IC50 for rat L6 cells to IC50 for Trypanosoma brucei rhodesiense STIB900. Conditions: read-out: Ratio IC50. In kind it is toxicity, cell-based.
The next series concerns Plasmodium falciparum. The series is described as follows: Antimalarial activity against chloroquine-resistant Plasmodium falciparum K1. In kind it is functional, organism-based.
Series [3] can be described thus: Selectivity index, ratio of IC50 for rat L6 cells to IC50 for chloroquine-resistant Plasmodium falciparum K1. Particulars: read-out: Ratio IC50. In kind it is toxicity, cell-based.
Another series deals with Leishmania donovani. The series is described as follows: Antileishmanial activity against Leishmania donovani MHOM/SD/62/1S-CL2D amastigotes. In kind it is functional, organism-based. The method in brief: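 IC50 taken as the average of duplicate determinations against L. donovani.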
The nature of series [4]: Selectivity index, ratio of IC50 for rat L6 cells to IC50 for Leishmania donovani MHOM/SD/62/1S-CL2D amastigotes. In kind it is toxicity, cell-based. Particulars: read-out: Ratio IC50.
The test system of another series is L6. The series is described as follows: Cytotoxicity against rat L6 cells. The class given is cell-based. The method in brief:
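Rat L6 myoblasts served as the cytotoxicity measure. IC50 is the average of duplicate determinations.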

The test system of series [5] is Trypanosoma brucei rhodesiense. The series is described as follows: Antitrypanosomal activity against Trypanosoma brucei rhodesiense STIB900 infected NMRI mouse assessed as infection cure rate at 10 mg/kg, ip dosed for 4 days. The class given is functional, organism-based. Details: dose 10 mg/kg. Put shortly:
(§1)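 Mice infected with T. b. rhodesiense STIB900 were dosed intraperitoneally once daily for 4 days. Outcome was scored as cured/infected animals out of groups of four, plus mean survival days post infection for mice showing parasitemia relapse.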

For series [6], the system named is Trypanosoma brucei rhodesiense. The series is described as follows: Antitrypanosomal activity against Trypanosoma brucei rhodesiense STIB900 infected NMRI mouse assessed as infection cure rate at 5 mg/kg, ip dosed for 4 days. The class given is functional, organism-based. Details: dose 5 mg/kg. Put shortly: as §1
For series [7], the system named is Trypanosoma brucei rhodesiense. Description: Antitrypanosomal activity against Trypanosoma brucei rhodesiense STIB900 infected NMRI mouse assessed mean survival time at 10 mg/kg, ip dosed for 4 days. Particulars: route intraperitoneal. In kind it is functional.
In series [8] the test system is Trypanosoma brucei rhodesiense. The series is described as follows: Antitrypanosomal activity against Trypanosoma brucei rhodesiense STIB900 infected NMRI mouse assessed mean survival time at 5 mg/kg, ip dosed for 4 days. The class given is functional. Particulars: route intraperitoneal.
The next series relates to Mus musculus. Description: Toxicity in ip dosed NMRI mouse infected with Trypanosoma brucei rhodesiense STIB900. Conditions: in vivo. In kind it is organism-based.
Series [9] relates to Trypanosoma brucei rhodesiense. The series is described as follows: Antitrypanosomal activity against Trypanosoma brucei rhodesiense STIB900 infected NMRI mouse assessed as infection cure rate at 4 mg/kg, ip dosed for 4 days. In kind it is functional, organism-based. Set-up: dose 4 mg/kg.
Series [10] deals with Trypanosoma brucei rhodesiense. Description: Antitrypanosomal activity against Trypanosoma brucei rhodesiense STIB900 infected NMRI mouse assessed mean survival time at 4 mg/kg, ip dosed for 4 days. In kind it is functional. Particulars: route intraperitoneal.
Series [11] concerns Trypanosoma brucei rhodesiense. Description: Antitrypanosomal activity against Trypanosoma brucei rhodesiense STIB900 infected NMRI mouse assessed as infection cure rate at 20 mg/kg, ip dosed for 4 days. In kind it is functional, organism-based. Details: dose 20 mg/kg. Put shortly: as §1
Series [12] relates to Trypanosoma brucei rhodesiense. Description: Antitrypanosomal activity against Trypanosoma brucei rhodesiense STIB900 infected NMRI mouse assessed mean survival time at 20 mg/kg, ip dosed for 4 days. The class given is functional. Particulars: route intraperitoneal.
The subject of series [13] is Trypanosoma brucei rhodesiense. The series is described as follows: Antitrypanosomal activity against Trypanosoma brucei rhodesiense STIB900 infected NMRI mouse assessed mean survival time at 100 mg/kg, po dosed for 4 days. In kind it is functional.
Series [14] deals with Trypanosoma brucei rhodesiense. The series is described as follows: Antitrypanosomal activity against Trypanosoma brucei rhodesiense STIB900 infected NMRI mouse assessed as infection cure rate at 100 mg/kg, po dosed for 4 days. Set-up: dose 100 mg/kg. In kind it is functional, organism-based. Put shortly: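 Mice infected with T. b. rhodesiense STIB900 received oral doses once daily for 4 days. Cure was scored as cured/infected animals, with mean survival days post infection for relapsing mice.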

Each structure is given as a SMILES string. Active and inactive are the calls of the source. No cut-off for these calls is given here.

Turning to `CC(C)NC(=N)c1ccc(OCc2cccc(COc3ccc(C(=N)NC(C)C)cc3)c2)cc1`, the IC50 in series [1] was 0.068 µM; in the series with Plasmodium falciparum, 0.0036 µM; with Leishmania donovani, 7.27 µM; in the series with L6, more than 169 µM. Also, the selectivity ratio in [2] was more than 2490; in [3], more than 46900; in series [4], more than 23.2. Also, the result in series [5] and in series [6] was Active. Also, the Survival is more than 60 days in series [7] and more than 51.5 days in [8].

For `CC(C)NC(=N)c1ccc(OCc2ccc(COc3ccc(C(=N)NC(C)C)cc3)cc2)cc1`, the IC50 in [1] is 0.0748 µM; in the series on Plasmodium falciparum, 0.017 µM; in the series with Leishmania donovani it was 7.99 µM; in the series on L6, more than 167 µM. In addition, the selectivity ratio was more than 2230 in [2], more than 9820 in series [3] and more than 20.9 in series [4]. In addition, the outcome in [6] was inactive. The compound also displayed a Survival in series [8] of 17 days. The Activity result with Mus musculus is on record as “Toxic”.

Regarding `Nc1nc(N)nc(Nc2ccc([As]3SCC(CO)S3)cc2)n1` (stereo not given) [MELARSOPROL], in [2], the selectivity ratio amounted to 1220. In series [9], the outcome was Active. This compound registered a Survival in series [10] of more than 60 days.

For the compound `c1cc(COc2ccc(C3=NCCN3)cc2)ccc1COc1ccc(C2=NCCN2)cc1`, the IC50 turned out to be 0.38 µM in series [1], 0.018 µM in the series with Plasmodium falciparum, 1.9 µM in the series with Leishmania donovani and 30.2 µM in the series with L6. For the same compound, the results for the selectivity ratio in series [2], in series [3] and in series [4] were 79.5, 1680 and 15.9, respectively. In addition, in series [11], the result was inactive. The compound also displayed a Survival in series [12] of 15 days.

In the case of `N=C(NO)c1ccc(OCc2cccc(COc3ccc(C(=N)NO)cc3)c2)cc1`, the IC50 was more than 62.6 µM in series [1], more than 10.4 µM in the series on Plasmodium falciparum, more than 100 µM with Leishmania donovani and 6.53 µM with L6. Further, the selectivity ratio in [2] was less than 0.104; in [3], less than 0.628; in series [4], less than 0.0653. In [13], this compound returned a Survival of more than 38.3 days.

Turning to `N=C(N)c1ccc(OCc2ccccc2COc2ccc(C(=N)N)cc2)cc1`, the IC50 in series [1] was found to be 0.144 µM; in the series with Plasmodium falciparum, 0.153 µM; in the series with Leishmania donovani, 3.82 µM; in the series with L6 it was 30.1 µM. Besides, the selectivity ratio in series [2] came out at 209; in series [3] it was 197; in [4], 7.87. Further, the result in series [11] was inactive. In [12], this compound registered a Survival of 13.5 days.

Turning to `N=C(N)c1cccc(OCc2ccccc2COc2cccc(C(=N)N)c2)c1`, the IC50 in [1] was 0.14 µM; in the series on Plasmodium falciparum, 0.109 µM; with Leishmania donovani, 5.5 µM; in the series on L6, 84.6 µM. Further, the selectivity ratio was determined as 602 in series [2], 775 in [3] and 15.4 in series [4]. Further, the Survival in series [7] was more than 27.3 days. Also, the Activity entry with Mus musculus is “Toxic”.

In the case of `N=C(N)c1cccc(OCc2cccc(COc3cccc(C(=N)N)c3)c2)c1`, the IC50 in series [1] is 0.0473 µM; with Plasmodium falciparum, 0.0191 µM; in the series on L6 it was 64.2 µM. Besides, the figures for the selectivity ratio in series [2] and in series [3] were 1360 and 3360, respectively. In addition, in [6], the result was inactive. In series [8], this compound gave a Survival of 17 days.

For `N=C(N)c1ccc(OCc2cccc(COc3ccc(C(=N)N)cc3)c2)cc1`, the IC50 in series [1] came to 0.0021 µM; with Plasmodium falciparum, 0.0256 µM; in the series on Leishmania donovani it was 3.26 µM; in the series with L6 it was 9.14 µM. For the same compound, the selectivity ratio in series [2] stood at 4350; in [3], 357; in series [4], 2.8. In series [7], this compound showed a Survival of more than 35.5 days.

Regarding `c1cc(COc2ccc(C3=NCCN3)cc2)cc(COc2ccc(C3=NCCN3)cc2)c1`, the IC50 is 0.0462 µM in series [1], 0.018 µM in the series on Plasmodium falciparum, 3.99 µM with Leishmania donovani and 123 µM in the series on L6. Moreover, the selectivity ratio in series [2] worked out at 2670; in series [3], 6860; in [4] it was 30.9. In series [11], the result was inactive. This compound also came in with a Survival in [12] of 22.8 days.

In the case of `N=C(N)c1cccc(OCc2ccc(COc3cccc(C(=N)N)c3)cc2)c1`, the IC50 in series [1] was 0.0778 µM; in the series with Plasmodium falciparum it was 0.0677 µM; in the series on Leishmania donovani, more than 200 µM; in the series with L6 it was 8.02 µM. Also, the figures for the selectivity ratio in series [2], in series [3] and in [4] were 103, 119 and less than 0.0401, respectively. Moreover, the outcome in series [11] was inactive. Also, the Survival in [12] amounted to 19.5 days.

For `CONC(=N)c1ccc(OCc2cccc(COc3ccc(C(=N)NOC)cc3)c2)cc1`, the IC50 was 30.4 µM in series [1], more than 9.72 µM with Plasmodium falciparum, more than 100 µM with Leishmania donovani and more than 33.6 µM in the series on L6. Further, the selectivity ratio in series [2] is more than 1.11; in series [3] it was more than 3.46; in [4], less than 0.336. In [14], the result was inactive. The same compound came in with a Survival in [13] of 6 days.

Regarding `N=C(NO)c1cccc(OCc2cccc(COc3cccc(C(=N)NO)c3)c2)c1`, the IC50 is 7.71 µM in [1], 2.09 µM in the series on Plasmodium falciparum, more than 50 µM in the series on Leishmania donovani and 8.6 µM in the series on L6. Also, the values for the selectivity ratio in series [2], in series [3] and in series [4] were 1.12, 4.12 and less than 0.172, respectively. For the same compound, the outcome in [14] was inactive. Also, the Survival in [13] came out at 14.5 days.
